Assays:
[1] = tested on: MDA-MB-231; assay: Cytotoxicity against human MDA-MB-231 cells assessed as cell growth inhibition after 24 hrs by MTT assay; format: functional, cell-based; conditions: MDA-MB-231, 24 h
Procedure, shortened: (§1)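 Cells seeded 24 h in RPMI 1640 + 10% FBS. RWPE-1 was kept in K-SFM with bovine pituitary extract and EGF. Cells then exposed to compounds for 24 h at 37 °C, 5% CO2, with DMSO vehicle and docetaxel as positive control. MTT added for 4 h, absorbance read at 570 nm. Triplicate runs, IC50 reported as mean of three experiments.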

[2] = tested on: HeLa; assay: Cytotoxicity against human HeLa cells assessed as cell growth inhibition after 24 hrs by MTT assay; format: functional, cell-based; procedure, shortened: as §1
[3] = tested on: K562; assay: Cytotoxicity against human K562 cells assessed as cell growth inhibition after 24 hrs by MTT assay; format: functional, cell-based; conditions: K562, 24 h; procedure, shortened: as §1
[4] = tested on: PC-3; assay: Cytotoxicity against human PC3 cells assessed as cell growth inhibition after 24 hrs by MTT assay; format: functional, cell-based; conditions: PC-3, 24 h; procedure, shortened: as §1
[5] = tested on: DU-145; assay: Cytotoxicity against human DU145 cells assessed as cell growth inhibition after 24 hrs by MTT assay; format: functional, cell-based; conditions: DU-145, 24 h; procedure, shortened: as §1
[6] = tested on: MCF7; assay: Cytotoxicity against human MCF7 cells assessed as cell growth inhibition after 24 hrs by MTT assay; format: functional, cell-based; conditions: MCF7, 24 h; procedure, shortened: as §1
[7] = tested on: RWPE-1; assay: Cytotoxicity against human RWPE1 cells assessed as cell growth inhibition after 24 hrs by MTT assay; format: cell-based; conditions: RWPE-1, 24 h; procedure, shortened: as §1

Structure (SMILES) | IC50 [1] [µM] | IC50 [2] [µM] | IC50 [3] [µM] | IC50 [4] [µM] | IC50 [5] [µM] | IC50 [6] [µM] | IC50 [7] [µM]
COc1cc([C@@H]2C[C@@H](O)C[C@H]3c4cc(OCc5ccccc5)c(OCc5ccccc5)cc4CCN23)cc(OC)c1OC | > 20 | > 20 | > 20 | > 20 | > 20 | > 20 | > 20
COc1ccc([C@@H]2C[C@H](O)C[C@H]3c4cc(OCc5cc(C)cc(C)c5)c(OCc5cc(C)cc(C)c5)cc4CCN23)cc1OC | > 20 | > 20 | > 20 | > 20 | > 20 | > 20 | > 20
O[C@H]1C[C@@H](c2ccccc2)N2CCc3cc(OCc4ccccc4)ccc3[C@@H]2C1 | > 20 | > 20 | > 20 | > 20 | > 20 | > 20 | > 20
C[C@@H]1C[C@@](C)(O)C[C@H]2c3cc(OCc4ccccc4)c(OCc4ccccc4)cc3CCN12 | 6.47 | 5.21 |  | 2.6 | 2.11 | 1.39 | 
O[C@@H]1C[C@@H](c2ccccc2)N2CCc3cc(OCc4ccccc4)c(OCc4ccccc4)cc3[C@@H]2C1 | 11.8 | 11.2 | 6.96 | 8.37 | 12 | 20.1 | 40 to 86.8
COc1ccc([C@@H]2C[C@@H](O)C[C@H]3c4cc(OCc5cc(F)cc(F)c5)c(OCc5cc(F)cc(F)c5)cc4CCN23)cc1OC | 1.3 | 4.67 | 3.92 | 1.71 | 3.96 | 3.52 | 2.24
CCCCCCOc1cc2c(cc1OCCCCCC)[C@@H]1C[C@@H](O)C[C@@H](C)N1CC2 | > 20 | > 20 | > 20 | > 20 | > 20 | > 20 | > 20
CCCCCCOc1cc2c(cc1OCCCCCC)[C@@H]1CC(=O)C[C@@H](C)N1CC2 (relative stereo) | > 20 | > 20 | > 20 | > 20 | > 20 | > 20 | > 20
O=C1C[C@@H](c2ccc(-c3ccccc3)cc2)N2CCc3cc(OCc4ccccc4)c(OCc4ccccc4)cc3[C@@H]2C1 (relative stereo) | > 20 | > 20 | > 20 | > 20 | > 20 | > 20 | > 20
C[C@@H]1CC(=O)C[C@H]2c3cc(OCc4ccccc4)c(OCc4ccccc4)cc3CCN12 (relative stereo) | 2.52 | 2.99 | > 20 | 2.27 | 4.25 | 2.23 | 
C[C@@H]1C[C@@H](O)C[C@H]2c3cc(OCc4ccccc4)c(OCc4ccccc4)cc3CCN12 | 1.15 | 2.66 | 1.52 | 2.81 | 2.18 | 2.2 | 1.84
CCC[C@@H]1C[C@H](O)C[C@H]2c3cc(OCc4ccccc4)c(OCc4ccccc4)cc3CCN12 | 6.72 | 5.49 | 3.88 |  |  |  | 
CCCCCCCCCCCCCCCCOc1cc2c(cc1OCCCCCCCCCCCCCCCC)[C@@H]1C[C@H](O)C[C@@H](C)N1CC2 | > 20 | > 20 | > 20 | > 20 | > 20 | > 20 | > 20
O=C1C=CN2CCc3cc(OCc4ccccc4)c(OCc4ccccc4)cc3C2C1 (stereo not given) | > 20 | > 20 | > 20 | > 20 | > 20 | > 20 | > 20
CCC[C@@H]1C[C@@](C)(O)C[C@H]2c3cc(OCc4ccccc4)c(OCc4ccccc4)cc3CCN12 | 2.37 | 6.34 | 6.81 |  |  |  | 
C[C@]1(O)C[C@@H](c2ccccc2)N2CCc3cc(OCc4ccccc4)c(OCc4ccccc4)cc3[C@@H]2C1 | > 20 | > 20 | > 20 | > 20 | > 20 | > 20 | > 20
O[C@H]1C[C@@H](c2ccccc2)N2CCc3ccccc3[C@@H]2C1 | > 20 | > 20 | > 20 | > 20 | > 20 | > 20 | > 20
CCC[C@@H]1C[C@@H](O)C[C@H]2c3cc(OCc4ccccc4)c(OCc4ccccc4)cc3CCN12 | 2.57 | 2.38 | 2.32 |  |  |  | 

Structure (SMILES) | IC50 [1] [µM] | IC50 [2] [µM] | IC50 [3] [µM] | IC50 [4] [µM] | IC50 [5] [µM] | IC50 [6] [µM] | IC50 [7] [µM]
O[C@@H]1C[C@@H](c2ccccc2)N2CCc3ccccc3[C@@H]2C1 | > 20 | > 20 | > 20 | > 20 | > 20 | > 20 | > 20
COc1ccc([C@@H]2CC(=O)C[C@H]3c4cc(OCc5ccccc5)c(OCc5ccccc5)cc4CCN23)cc1OC (relative stereo) | > 20 | > 20 | > 20 | > 20 | > 20 | > 20 | > 20
O[C@]1(c2ccccc2)C[C@@H](c2ccccc2)N2CCc3cc(OCc4ccccc4)c(OCc4ccccc4)cc3[C@@H]2C1 | > 20 | > 20 | > 20 | > 20 | > 20 | > 20 | > 20
C[C@@H]1CC(=O)C[C@H]2c3cc(OCc4cc(C(F)(F)F)cc(C(F)(F)F)c4)c(OCc4cc(C(F)(F)F)cc(C(F)(F)F)c4)cc3CCN12 (relative stereo) | > 20 | > 20 | > 20 | > 20 | > 20 | > 20 | > 20
CC1(C)CC(=O)C[C@H]2c3cc(OCc4ccccc4)c(OCc4ccccc4)cc3CCN21 | > 20 | > 20 | > 20 | > 20 | > 20 | > 20 | > 20
CC1(C)C[C@@H](O)C[C@H]2c3cc(OCc4ccccc4)c(OCc4ccccc4)cc3CCN21 (relative stereo) | 5.01 | 7.22 | 5.44 |  |  |  | 
Oc1cc2c(cc1O)[C@@H]1C[C@H](O)C[C@@H](c3ccccc3)N1CC2 | > 20 | > 20 | > 20 | > 20 | > 20 | > 20 | > 20
O=C1C[C@@H](c2ccccc2)N2CCc3cc4c(cc3[C@@H]2C1)OCO4 (relative stereo) | > 20 | > 20 | > 20 | > 20 | > 20 | > 20 | > 20
C[C@@H]1C[C@@](C)(O)C[C@H]2c3cc(OCc4cc(F)cc(F)c4)c(OCc4cc(F)cc(F)c4)cc3CCN12 | 2.81 | 1.29 | 1.13 | 1.29 | 1.33 | 1.98 | 4.45
CCCCCC[C@@H]1CC(=O)C[C@H]2c3cc(OCc4ccccc4)c(OCc4ccccc4)cc3CCN12 (relative stereo) | > 20 | > 20 | > 20 | > 20 | > 20 | > 20 | > 20
C[C@@]1(O)C[C@@H](c2ccccc2)N2CCc3cc(OCc4ccccc4)c(OCc4ccccc4)cc3[C@@H]2C1 | 5.48 | 6.57 | 1.98 |  | 11.6 | 9.2 | 2.02
COc1cc2c(cc1OC)[C@@H]1C[C@H](O)C[C@@H](c3ccccc3)N1CC2 | > 20 | > 20 | > 20 | > 20 | > 20 | > 20 | > 20
C[C@@H]1C[C@H](O)C[C@H]2c3cc(OCc4cc(F)cc(F)c4)c(OCc4cc(F)cc(F)c4)cc3CCN12 | 3.16 | 3.04 | 2.29 |  |  |  | 
C[C@@H]1C[C@H](O)C[C@H]2c3cc(OCc4ccccc4)c(OCc4ccccc4)cc3CCN12 | 7.22 | 1.06 | 3.26 | 7.67 | 1.95 | 2.5 | 
C[C@@H]1C[C@H](O)C[C@H]2c3cc(OCc4ccc(C(C)(C)C)cc4)c(OCc4ccc(C(C)(C)C)cc4)cc3CCN12 | 1.46 | 2.56 | 2.88 |  |  |  | 
C[C@@H]1C[C@H](O)C[C@H]2c3cc(OCc4ccc(Br)cc4)c(OCc4ccc(Br)cc4)cc3CCN12 | 2.25 | 2.88 | 3.15 |  |  |  | 2.89
CC[C@@H]1C[C@H](O)C[C@H]2c3cc(OCc4ccccc4)c(OCc4ccccc4)cc3CCN12 | 10.2 | 5.27 | 3.81 | 3.52 | 3.37 | 3.02 | 
CCC[C@@H]1C[C@@H](O)/C=C\C(CC)[C@H]2c3cc(OCc4ccccc4)c(OCc4ccccc4)cc3CCN12 (stereo not given in full) | 2.72 | 3.43 | 5.61 |  |  |  | 
